Reference: ChEMBL document CHEMBL4765234 (J Med Chem, 2016)
The source made the active and inactive calls. No cut-off for these calls is given here.

Key:
[1] = molecular target: T1, Free fatty acid receptor 1 (Homo sapiens, UniProt O14842); test: Agonist activity at human recombinant full length GPR40 overexpressed in human HEK293 cells assessed as increase in inositol phosphate accumulation in presence of terbium cryptate-labeled anti IP1/d2-labelled IP1 measured after 120 mins by HTRF assay; format: functional, cell-based
T1 sequence (O14842 whole entry): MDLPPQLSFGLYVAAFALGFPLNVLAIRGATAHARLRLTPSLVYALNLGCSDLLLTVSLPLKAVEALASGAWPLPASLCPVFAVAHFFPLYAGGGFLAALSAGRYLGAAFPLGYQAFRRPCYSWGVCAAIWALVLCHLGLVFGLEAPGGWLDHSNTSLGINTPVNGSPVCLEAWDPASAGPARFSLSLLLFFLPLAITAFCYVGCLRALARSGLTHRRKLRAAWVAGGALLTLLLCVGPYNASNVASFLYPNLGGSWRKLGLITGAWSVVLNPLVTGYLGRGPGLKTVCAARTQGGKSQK
Outline: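 HEK293 hGPR40 cells (20K/well) were cultured overnight, washed, and held in IP1 stimulation buffer. IP-1 was measured by competitive HTRF immunoassay with terbium cryptate anti-IP1 mAb and d2-labelled IP1.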

[2] = molecular target: T1, Free fatty acid receptor 1; test: Agonist activity at human recombinant full-length Prolink-tagged GPR40 fused with EA-tagged beta-arrestin expressed in human HEK293 cells assessed as induction of beta-arrestin recruitment measured after 90 mins by beta-galactosidase based PathHunter assay; format: cell-based
Outline: (§1)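 PathHunter β-gal complementation. Cells were incubated overnight at 5000/well in medium with 1% heat-inactivated FBS. Compound was added as a 20-point 2-fold series from a top final of 100 μM (1% DMSO) for 90 min at 37 °C, followed by detection reagents and chemiluminescence read after 1 h at rt.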

[3] = molecular target: T2, Peroxisome proliferator-activated receptor alpha (Homo sapiens) (UniProt Q07869); test: Displacement of [3H]-[…] from PPARalpha (unknown origin) expressed in baculovirus infected Sf9 insect cells upto 30 uM measured after 10 hrs by microbeta scintillation counting analysis; settings: dose microM <=30, time 10.0 hrs
T2 sequence (whole entry): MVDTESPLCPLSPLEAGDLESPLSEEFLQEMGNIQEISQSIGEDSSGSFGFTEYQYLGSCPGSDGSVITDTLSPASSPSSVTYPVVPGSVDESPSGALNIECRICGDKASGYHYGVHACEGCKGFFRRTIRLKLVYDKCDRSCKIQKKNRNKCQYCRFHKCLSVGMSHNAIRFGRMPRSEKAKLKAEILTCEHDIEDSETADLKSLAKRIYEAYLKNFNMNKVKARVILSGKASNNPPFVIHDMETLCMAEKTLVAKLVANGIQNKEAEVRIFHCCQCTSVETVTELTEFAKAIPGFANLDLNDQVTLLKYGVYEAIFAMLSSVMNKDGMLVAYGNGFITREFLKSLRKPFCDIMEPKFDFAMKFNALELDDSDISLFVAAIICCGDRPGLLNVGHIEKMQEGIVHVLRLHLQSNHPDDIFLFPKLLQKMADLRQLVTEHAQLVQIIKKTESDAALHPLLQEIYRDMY
Outline: (§2)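 Scintillation proximity assay. Sf9 lysates with baculovirus-expressed PPARα (0.3 μg), PPARδ (0.5 μg) or PPARγ (1.25 μg), each with RXRα, were bound via biotinylated DR2 oligo (0.126 nM) to streptavidin yttrium silicate beads. Buffer was HEPES pH 7.8 with KCl, MgCl2, DTT, CHAPS, 14% glycerol and salmon sperm DNA. A 3H reference agonist ligand was used, with 11 compound concentrations, for 10 h. Nonspecific binding was defined with 10000 nM unlabeled reference. Ki was derived from IC50.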

[4] = Protein binding in plasma (unknown origin) by equilibrium dialysis method; format: ADME, cell-free; settings: human, read-out: PPB
Outline: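 Plasma protein binding measured by equilibrium dialysis.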

[5] = system: Mus musculus; test: Hypoglycemic activity in Balb/c mouse assessed as effective dose causing reduction in blood glucose level administered orally 60 mins prior to glucose challenge measured for 60 mins by IPGTT; format: functional; settings: po, 1 h
[6] = molecular target: T1, Free fatty acid receptor 1; test: Displacement of [3H]-TAK-875 from human recombinant full-length GPR40 expressed in human HEK293 cell membrane incubated for 2 hrs by solid scintillation counting method; format: cell membranes; settings: for Activity: filed as agonist
[7] = molecular target: T1, Free fatty acid receptor 1; test: Agonist activity at human recombinant full length GPR40 overexpressed in human HEK293 cells assessed as increase in intracellular calcium level measured over 3 mins by calcium 4 dye based FLIPR assay relative to 100 uM linoleic acid; format: functional, cell-based; settings: filed as agonist
Outline: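 HEK293 cells overexpressing hGPR40 (25K/well) were cultured overnight in DMEM/F12 with 0.2% FBS and geneticin. Compound was tested at 40 μM–0.1 nM final (20-point, 1% DMSO), and FLIPR fluorescence was read over 3 min.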

[8] = molecular target: Free fatty acid receptor 1 (Rattus norvegicus) (UniProt Q8K3T4); test: Agonist activity at GPR40 in Sprague-Dawley rat pancreatic islets assessed as induction of glucose-mediated insulin secretion measured after 90 mins in EBSS buffer by ELISA; format: tissue-based; settings: Pancreatic islet
Chain of Free fatty acid receptor 1 (Rattus norvegicus) (Q8K3T4 whole entry, the tested form may be a part): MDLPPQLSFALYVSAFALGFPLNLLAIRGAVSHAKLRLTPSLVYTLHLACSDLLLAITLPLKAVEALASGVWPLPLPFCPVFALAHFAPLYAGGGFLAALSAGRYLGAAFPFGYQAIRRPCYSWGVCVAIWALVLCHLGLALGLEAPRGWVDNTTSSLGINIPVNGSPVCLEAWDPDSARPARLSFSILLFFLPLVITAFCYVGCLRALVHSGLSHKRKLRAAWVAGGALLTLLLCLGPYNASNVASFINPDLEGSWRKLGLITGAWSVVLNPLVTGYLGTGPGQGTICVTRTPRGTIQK
Outline: (§3)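 Glucose-dependent insulin secretion in mouse MIN6 cells or rat islet cells, scored as secretion above the glucose-alone level.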

[9] = molecular target: T1, Free fatty acid receptor 1; test: Agonist activity at human recombinant full-length Prolink-tagged GPR40 fused with EA-tagged beta-arrestin expressed in human HEK293 cells assessed as induction of beta-arrestin recruitment measured after 90 mins by beta-galactosidase based PathHunter assay relative to control; format: cell-based; settings: filed as agonist; outline: as §1
[10] = molecular target: T3, Peroxisome proliferator-activated receptor delta (Homo sapiens) (UniProt Q03181); test: Displacement of [3H]-[…] from PPARdelta (unknown origin) expressed in baculovirus infected Sf9 insect cells upto 30 uM measured after 10 hrs by microbeta scintillation counting analysis; settings: dose microM <=30, time 10.0 hrs; outline: as §2
T3 sequence (whole entry): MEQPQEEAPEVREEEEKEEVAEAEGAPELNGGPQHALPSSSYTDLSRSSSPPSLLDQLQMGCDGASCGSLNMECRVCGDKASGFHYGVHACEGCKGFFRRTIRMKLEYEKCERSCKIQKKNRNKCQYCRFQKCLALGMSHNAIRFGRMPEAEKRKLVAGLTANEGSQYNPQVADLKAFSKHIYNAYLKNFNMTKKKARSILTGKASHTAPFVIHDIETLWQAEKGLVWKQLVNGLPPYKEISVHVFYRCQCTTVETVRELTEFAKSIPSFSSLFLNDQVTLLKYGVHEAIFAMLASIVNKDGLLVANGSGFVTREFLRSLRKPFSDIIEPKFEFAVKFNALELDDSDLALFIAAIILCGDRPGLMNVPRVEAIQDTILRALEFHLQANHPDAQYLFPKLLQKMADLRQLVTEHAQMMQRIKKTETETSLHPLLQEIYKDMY

[11] = molecular target: Free fatty acid receptor 1 (Mus musculus) (UniProt Q76JU9); test: Agonist activity at GPR40 in mouse MIN6 cells assessed as induction of glucose-mediated insulin secretion incubated for 2 hrs by ELISA; format: cell-based; outline: as §3
Chain of Free fatty acid receptor 1 (Mus musculus) (Q76JU9 whole entry): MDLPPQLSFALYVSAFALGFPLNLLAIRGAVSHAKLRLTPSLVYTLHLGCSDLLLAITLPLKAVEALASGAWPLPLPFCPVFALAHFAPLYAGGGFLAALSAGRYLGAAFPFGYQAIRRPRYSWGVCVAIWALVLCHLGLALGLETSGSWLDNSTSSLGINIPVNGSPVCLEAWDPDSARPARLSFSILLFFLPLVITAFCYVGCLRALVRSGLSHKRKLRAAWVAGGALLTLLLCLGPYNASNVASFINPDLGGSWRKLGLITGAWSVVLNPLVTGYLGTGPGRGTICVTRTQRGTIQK

[12] = Dissociation constant, pKa1 of compound by potentiometric method; format: physicochemical
Outline: (§4)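 pKa values measured potentiometrically.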

[13] = molecular target: T1, Free fatty acid receptor 1; test: Displacement of [3H]-(S)-2-(6-((2',6'-dimethyl-4'-(3-(methylsulfonyl)propoxy)biphenyl-3-yl)methoxy)-2,3-dihydrobenzofuran-3-yl)acetic acid from human recombinant full-length GPR40 expressed in human HEK293 cell membrane assessed as residence time by radioligand competitive assay; format: cell membranes; settings: filed as agonist
Outline: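 Residence time came from competitive association kinetics. [3H]-radioligand binding to human GPR40 HEK293 membranes (5 μg, rt, Tris/Ca/Mg/0.1% BSA buffer) was measured at time points over 0–3 h, with and without several concentrations of unlabeled test compound. Fits used association and dissociation rates of the radioligand from independent kinetic experiments.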

[14] = Dissociation constant, pKa2 of compound by potentiometric method; format: physicochemical; outline: as §4
[15] = molecular target: Free fatty acid receptor 1 (Rattus norvegicus) (UniProt Q8K3T4); test: Agonist activity at Prolink-tagged rat GPR40 fused with EA-tagged beta-arrestin expressed in human U2OS cells assessed as induction of beta-arrestin recruitment measured after 90 mins by beta-galactosidase based PathHunter assay relative to control; format: cell-based; settings: filed as agonist; outline: as §1

| SMILES | EC50 [1] [nM] | EC50 [2] [nM] | Activity [3] | fraction unbound [4] | ED90 [5] [mg/kg] | Ki [6] [nM] | Emax [7] [%] | Activity [8] | Emax [9] [%] | Activity [10] | Activity [11] | pKa [12] | TIME [13] [h] | pKa [14] | Emax [15] [%] | Activity [6] | Activity ([8]; filed as agonist) | Activity ([11]; filed as agonist) |
| --- | --- | --- | --- | --- | --- | --- | --- | --- | --- | --- | --- | --- | --- | --- | --- | --- | --- | --- |
| O=C(O)CCc1ccc(OCc2ccc(CN3CCC4(C=Cc5ccccc54)CC3)cc2)cc1F | 39 | 340 | inactive | < 0.01 | > 100 | 68 | 80 | inactive | 144 | inactive | inactive | 3.9 | 0.2 | 7.7 | 114 | – | – | – |
| O=C(O)C[C@@H](c1ccc(OCc2ccc3nc(-c4ccccc4)nn3c2)cc1)c1ccon1 | 68 | 600 | inactive | < 0.01 | > 100 | 79 | 54 | inactive | 141 | inactive | inactive | 1.9 | 0.367 | – | 61 | – | – | – |
| CC#C[C@@H](CC(=O)O)c1ccc(OCc2ccc(CN3CCCc4cccc(OC)c43)s2)cc1 | – | 7 | – | < 0.01 | 5 | – | – | – | 139 | – | – | 3.4 | – | 6 | 121 | Dose-dependent effect | – | – |
| CC#C[C@@H](CC(=O)O)c1ccc(OCc2ccc(CN3CCC4(C=Cc5ccccc54)CC3)cc2)cc1 [LY2881835] | 1.2 | – | inactive | < 0.01 | 0.58 | – | 62 | – | 137 | inactive | – | 4.1 | 2 | 8.1 | 124 | Dose-dependent effect | Active | Active |
| CC#C[C@@H](CC(=O)O)c1ccc(OCc2ccc(CN3CCC4(CCc5ccccc54)CC3)s2)cc1 | 6.1 | 7.9 | inactive | < 0.01 | 5.6 | 8.2 | 50 | – | 121 | inactive | – | 3.4 | 1.03 | 7.9 | 108 | Dose-dependent effect | Active | Active |
| CC#C[C@@H](CC(=O)O)c1ccc(OCc2ccc(CN3CCC4(C=Cc5ccccc54)CC3)s2)cc1 | 0.6 | 5.3 | inactive | < 0.01 | 3.67 | 4.8 | 50 | – | 116 | inactive | – | 4.2 | 0.667 | 7.4 | 113 | – | Active | Active |
| CC#C[C@@H](CC(=O)O)c1ccc(OCc2ccc(CN3CCC4(CC3)CN(C)c3ccccc34)cc2)cc1 | 12 | 56 | inactive | < 0.01 | 11.7 | 11 | 47 | – | 134 | inactive | – | 4.3 | 0.783 | 8.3 | 126 | – | Active | Active |
| CC#C[C@@H](CC(=O)O)c1ccc(OCc2ccc(CN3CCC4(CCc5ccccc54)CC3)cc2)cc1 | 6.2 | 11 | inactive | < 0.01 | 22 | 4.6 | 46 | – | 137 | inactive | – | 4.6 | 1.1 | 8.6 | 135 | – | Active | Active |
